In ChEMBL document CHEMBL1142352, “Chemical resolution of +/- -calanolide A, +/- -cordatolide A and their 11-demethyl analogues” (Bioorg Med Chem Lett, 2008):
≈ marks a conversion by molar mass, not a printed value.

What follows are compounds tested on Vero (assay: Cytotoxicity against african green monkey Vero cells at 10 uM). Conditions: chlorocebus sabaeus.
Assay type: cell-based
Summary of the method: (§1)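 Microtiter cytotoxicity assay run in parallel on Vero and TZM CD4+ CCR5+ cells. Serially diluted drug was applied, and viability was measured with a commercial cell viability assay. Values are reported as percent reduction in cell viability.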

Compound	Activity [%]
CCCc1cc(=O)oc2c3c(c4c(c12)OC(C)(C)C=C4)O[C@H](C)[C@@H](C)[C@@H]3O [CALANOLIDE A]	6
CCCc1cc(=O)oc2c3c(c4c(c12)OC(C)(C)C=C4)O[C@H](C)C[C@@H]3O [(+)-11-DEMETHYL CALANOLIDE A]	54
Cc1cc(=O)oc2c3c(c4c(c12)OC(C)(C)C=C4)O[C@H](C)[C@@H](C)[C@@H]3O [(+)-CORDATOLIDE A]	0
CCCc1cc(=O)oc2c3c(c4c(c12)OC(C)(C)C=C4)O[C@H](C)[C@@H](C)[C@@H]3O (racemic) [CALANOLIDE A]	0
CCCc1cc(=O)oc2c3c(c4c(c12)OC(C)(C)C=C4)O[C@@H](C)[C@H](C)[C@H]3O [(-)-CALANOLIDE A]	0
CCCc1cc(=O)oc2c3c(c4c(c12)OC(C)(C)C=C4)O[C@@H](C)C[C@H]3O [(-)-11-DEMETHYL CALANOLIDE A]	0
Cc1cc(=O)oc2c3c(c4c(c12)OC(C)(C)C=C4)O[C@@H](C)[C@H](C)[C@H]3O [(-)-CORDATOLIDE A]	0
Cc1cc(=O)oc2c3c(c4c(c12)OC(C)(C)C=C4)O[C@H](C)C[C@@H]3O [(+)-11-DEMETHYL CORDATOLIDE A]	0
Cc1cc(=O)oc2c3c(c4c(c12)OC(C)(C)C=C4)O[C@@H](C)C[C@H]3O [(-)-11-DEMETHYL CORDATOLIDE A]	0

These compounds were tested on Human immunodeficiency virus 1 (assay: Antiviral activity against HIV1 at 10 uM by luciferase assay). Conditions: not given.
Assay type: functional
Summary of the method: (§2)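 Pseudotyped HIV-1 assay: drug was serially diluted from 10 µM down to 0.1 nM and tested against 100 TCID50 of HIV ADA infecting TZM CD4+ CCR5+ cells. Infection was read on day 3 post-infection as reporter luciferase activity using a commercial kit, and results are given as percent inhibition. Controls were infected cells without drug, a pseudovirus with a non-specific envelope, and an RT inhibitor.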

Compound	Inhibition [%]
CCCc1cc(=O)oc2c3c(c4c(c12)OC(C)(C)C=C4)O[C@H](C)[C@@H](C)[C@@H]3O [CALANOLIDE A]	98

Same assay, conditions: Human immunodeficiency virus 1

Compound	inhibition at 10 µM [%]
CCCc1cc(=O)oc2c3c(c4c(c12)OC(C)(C)C=C4)O[C@H](C)C[C@@H]3O [(+)-11-DEMETHYL CALANOLIDE A]	98
Cc1cc(=O)oc2c3c(c4c(c12)OC(C)(C)C=C4)O[C@H](C)[C@@H](C)[C@@H]3O [(+)-CORDATOLIDE A]	85
CCCc1cc(=O)oc2c3c(c4c(c12)OC(C)(C)C=C4)O[C@H](C)[C@@H](C)[C@@H]3O (racemic) [CALANOLIDE A]	97
CCCc1cc(=O)oc2c3c(c4c(c12)OC(C)(C)C=C4)O[C@@H](C)[C@H](C)[C@H]3O [(-)-CALANOLIDE A]	97
CCCc1cc(=O)oc2c3c(c4c(c12)OC(C)(C)C=C4)O[C@@H](C)C[C@H]3O [(-)-11-DEMETHYL CALANOLIDE A]	0
Cc1cc(=O)oc2c3c(c4c(c12)OC(C)(C)C=C4)O[C@@H](C)[C@H](C)[C@H]3O [(-)-CORDATOLIDE A]	0
Cc1cc(=O)oc2c3c(c4c(c12)OC(C)(C)C=C4)O[C@H](C)C[C@@H]3O [(+)-11-DEMETHYL CORDATOLIDE A]	0
Cc1cc(=O)oc2c3c(c4c(c12)OC(C)(C)C=C4)O[C@@H](C)C[C@H]3O [(-)-11-DEMETHYL CORDATOLIDE A]	0

The compounds below were run on Vero (assay: Cytotoxicity against african green monkey Vero cells at 1.0 uM). Conditions: chlorocebus sabaeus.
Assay type: cell-based
Summary of the method: as §1

Compound	Activity [%]
CCCc1cc(=O)oc2c3c(c4c(c12)OC(C)(C)C=C4)O[C@H](C)[C@@H](C)[C@@H]3O [CALANOLIDE A]	1
CCCc1cc(=O)oc2c3c(c4c(c12)OC(C)(C)C=C4)O[C@H](C)C[C@@H]3O [(+)-11-DEMETHYL CALANOLIDE A]	0
Cc1cc(=O)oc2c3c(c4c(c12)OC(C)(C)C=C4)O[C@H](C)[C@@H](C)[C@@H]3O [(+)-CORDATOLIDE A]	0
CCCc1cc(=O)oc2c3c(c4c(c12)OC(C)(C)C=C4)O[C@H](C)[C@@H](C)[C@@H]3O (racemic) [CALANOLIDE A]	0
CCCc1cc(=O)oc2c3c(c4c(c12)OC(C)(C)C=C4)O[C@@H](C)[C@H](C)[C@H]3O [(-)-CALANOLIDE A]	0
CCCc1cc(=O)oc2c3c(c4c(c12)OC(C)(C)C=C4)O[C@@H](C)C[C@H]3O [(-)-11-DEMETHYL CALANOLIDE A]	0
Cc1cc(=O)oc2c3c(c4c(c12)OC(C)(C)C=C4)O[C@@H](C)[C@H](C)[C@H]3O [(-)-CORDATOLIDE A]	0
Cc1cc(=O)oc2c3c(c4c(c12)OC(C)(C)C=C4)O[C@H](C)C[C@@H]3O [(+)-11-DEMETHYL CORDATOLIDE A]	0
Cc1cc(=O)oc2c3c(c4c(c12)OC(C)(C)C=C4)O[C@@H](C)C[C@H]3O [(-)-11-DEMETHYL CORDATOLIDE A]	0

Each compound was assayed on Human immunodeficiency virus 1 (assay: Antiviral activity against HIV1 at 1.0 uM by luciferase assay). Conditions: not given.
Assay type: functional
Summary of the method: as §2

Compound	Inhibition [%]
CCCc1cc(=O)oc2c3c(c4c(c12)OC(C)(C)C=C4)O[C@H](C)[C@@H](C)[C@@H]3O (racemic) [CALANOLIDE A]	81

Same assay, conditions: Human immunodeficiency virus 1

Compound	inhibition at 1 µM [%]
CCCc1cc(=O)oc2c3c(c4c(c12)OC(C)(C)C=C4)O[C@H](C)[C@@H](C)[C@@H]3O [CALANOLIDE A]	86
CCCc1cc(=O)oc2c3c(c4c(c12)OC(C)(C)C=C4)O[C@H](C)C[C@@H]3O [(+)-11-DEMETHYL CALANOLIDE A]	75
Cc1cc(=O)oc2c3c(c4c(c12)OC(C)(C)C=C4)O[C@H](C)[C@@H](C)[C@@H]3O [(+)-CORDATOLIDE A]	44
CCCc1cc(=O)oc2c3c(c4c(c12)OC(C)(C)C=C4)O[C@@H](C)[C@H](C)[C@H]3O [(-)-CALANOLIDE A]	67
CCCc1cc(=O)oc2c3c(c4c(c12)OC(C)(C)C=C4)O[C@@H](C)C[C@H]3O [(-)-11-DEMETHYL CALANOLIDE A]	0
Cc1cc(=O)oc2c3c(c4c(c12)OC(C)(C)C=C4)O[C@@H](C)[C@H](C)[C@H]3O [(-)-CORDATOLIDE A]	0
Cc1cc(=O)oc2c3c(c4c(c12)OC(C)(C)C=C4)O[C@H](C)C[C@@H]3O [(+)-11-DEMETHYL CORDATOLIDE A]	0
Cc1cc(=O)oc2c3c(c4c(c12)OC(C)(C)C=C4)O[C@@H](C)C[C@H]3O [(-)-11-DEMETHYL CORDATOLIDE A]	0

These compounds were tested on Mycobacterium tuberculosis (assay: Antimicrobial activity against Mycobacterium tuberculosis). Conditions: not given.
Assay type: functional

Compound	MIC [µg/mL]
CCCc1cc(=O)oc2c3c(c4c(c12)OC(C)(C)C=C4)O[C@H](C)[C@@H](C)[C@@H]3O [CALANOLIDE A]	3.13 (≈ 8.45 µM)
